{"source": "ChEMBL document CHEMBL1139314", "about": "“Discovery and structure-activity relationships of 4-aminoquinazoline derivatives, a novel class of opioid receptor like-1 (ORL1) antagonists” (Bioorg Med Chem, 2009)", "key": {"[1]": {"target": "Delta-type opioid receptor (Rattus norvegicus, UniProt P33533)", "sequence (P33533 whole entry)": "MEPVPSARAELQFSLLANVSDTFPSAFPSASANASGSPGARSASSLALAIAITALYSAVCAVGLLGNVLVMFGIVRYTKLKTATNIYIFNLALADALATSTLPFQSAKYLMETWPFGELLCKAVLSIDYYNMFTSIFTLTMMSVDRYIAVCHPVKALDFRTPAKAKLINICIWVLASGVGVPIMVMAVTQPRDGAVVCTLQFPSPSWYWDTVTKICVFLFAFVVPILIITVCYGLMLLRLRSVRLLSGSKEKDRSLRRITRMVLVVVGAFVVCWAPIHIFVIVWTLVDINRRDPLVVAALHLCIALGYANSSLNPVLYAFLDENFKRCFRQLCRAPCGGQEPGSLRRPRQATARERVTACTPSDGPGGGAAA", "test": "Displacement of [3H]diprenorphine from rat delta opioid receptor expressed in CHO-K1 cells", "format": "cell-based", "in_short": "(§1)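 Competition binding used membranes from stably transfected CHO-K1 cells. The radioligand was leucyl-[3H]nociceptin for ORL1 and [3H]diprenorphine for mu, delta and kappa. Nonspecific binding was defined with unlabeled nociceptin (ORL1), naloxone (mu), naltrindole (delta) or naloxone benzoylhydrazone (kappa). Incubation was 1 h at 25 °C in 50 mM Tris-HCl pH 7.8 with 5 mM MgCl2, 1 mM EGTA and 0.1% BSA. Samples were filtered on PEI-soaked GF/B filters and counted. Ki was derived by Cheng–Prusoff.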"}, "[2]": {"target": "Kappa-type opioid receptor (Rattus norvegicus, UniProt P34975)", "sequence (P34975 whole entry)": "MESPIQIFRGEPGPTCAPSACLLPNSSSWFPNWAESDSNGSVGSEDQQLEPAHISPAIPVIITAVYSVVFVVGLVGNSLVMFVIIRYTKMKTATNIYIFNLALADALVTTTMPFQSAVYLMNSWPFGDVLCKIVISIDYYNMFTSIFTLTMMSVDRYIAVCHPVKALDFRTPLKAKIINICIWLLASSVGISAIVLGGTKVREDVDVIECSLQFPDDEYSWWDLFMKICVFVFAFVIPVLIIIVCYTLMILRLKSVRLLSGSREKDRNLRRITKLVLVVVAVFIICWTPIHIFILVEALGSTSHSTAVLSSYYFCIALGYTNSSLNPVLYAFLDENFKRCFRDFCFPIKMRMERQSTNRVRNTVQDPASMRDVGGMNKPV", "test": "Displacement of [3H]diprenorphine from rat kappa opioid receptor expressed in CHO-K1 cells", "format": "cell-based", "in_short": "as §1"}, "Mu-type opioid receptor [3]": {"target": "Mu-type opioid receptor (Homo sapiens, UniProt P35372)", "sequence (P35372 whole entry)": "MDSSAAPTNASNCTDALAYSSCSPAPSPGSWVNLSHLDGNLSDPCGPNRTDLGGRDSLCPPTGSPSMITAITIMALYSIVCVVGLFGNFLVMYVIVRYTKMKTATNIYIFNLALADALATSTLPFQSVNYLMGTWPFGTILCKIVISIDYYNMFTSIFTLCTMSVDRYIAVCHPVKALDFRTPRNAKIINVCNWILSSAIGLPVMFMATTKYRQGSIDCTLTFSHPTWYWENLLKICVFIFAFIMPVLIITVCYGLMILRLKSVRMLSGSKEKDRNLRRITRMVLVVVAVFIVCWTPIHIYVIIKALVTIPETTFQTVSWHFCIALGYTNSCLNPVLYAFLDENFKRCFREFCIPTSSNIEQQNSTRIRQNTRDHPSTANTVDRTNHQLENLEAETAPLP", "test": "Displacement of [3H]diprenorphine from human mu opioid receptor expressed in CHO-K1 cells", "format": "cell-based", "in_short": "as §1"}, "[4]": {"test": "Displacement of [3H]nociceptin from human ORL1 receptor expressed in CHO-K1 cells", "format": "cell-based", "in_short": "as §1"}, "Mu-type opioid receptor [5]": {"target": "Mu-type opioid receptor (Rattus norvegicus, UniProt P33535)", "sequence (P33535 whole entry)": "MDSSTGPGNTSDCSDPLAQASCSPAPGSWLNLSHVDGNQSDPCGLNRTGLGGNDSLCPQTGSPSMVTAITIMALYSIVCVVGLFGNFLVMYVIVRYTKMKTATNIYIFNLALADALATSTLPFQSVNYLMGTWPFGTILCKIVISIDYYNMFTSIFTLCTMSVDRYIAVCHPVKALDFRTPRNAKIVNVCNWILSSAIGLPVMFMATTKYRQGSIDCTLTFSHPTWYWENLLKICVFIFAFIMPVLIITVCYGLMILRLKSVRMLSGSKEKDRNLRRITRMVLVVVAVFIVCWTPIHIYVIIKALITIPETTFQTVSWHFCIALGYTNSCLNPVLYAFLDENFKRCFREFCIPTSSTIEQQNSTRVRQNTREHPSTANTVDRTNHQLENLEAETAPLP", "test": "Displacement of [3H]diprenorphine from rat mu opioid receptor expressed in CHO-K1 cells", "format": "cell-based", "in_short": "as §1"}, "[6]": {"test": "Selectivity ratio of Ki for rat mu opioid receptor to Ki for human ORL1 receptor", "in_short": "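Membranes came from CHO-K1 cells expressing rat mu opioid receptor ([3H]diprenorphine; naloxone defines nonspecific binding) or human ORL1 ([3H]nociceptin; unlabeled nociceptin). Ki values were calculated by Cheng–Prusoff.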"}, "CHO-K1": {"system": "CHO-K1", "test": "Antagonist activity at human ORL1 receptor expressed in CHO-K1 cells assessed as inhibition of forskolin-stimulated cAMP accumulation", "format": "functional, cell-based", "in_short": "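CHO-K1 cells stably expressing human ORL1 were preincubated 5 min at 37 °C, 5% CO2, in Krebs-Henseleit solution (pH 7.4) with 0.5 mM IBMX. Forskolin (3 μM final) and test compound (1–1000 nM) were then added with or without nociceptin and incubated 10 min at 37 °C. Cells were lysed, and intracellular cAMP was measured by enzyme immunoassay the same day.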"}, "[7]": {"test": "Antagonist activity at human ORL1 receptor expressed in CHO-K1 cells assessed as inhibition of cAMP accumulation"}}, "note": "The source made the active and inactive calls. No cut-off for these calls is given here.", "data": [{"smiles": "Cc1ccc2nc(NC(=O)c3ccc(Cl)cc3)nc(N[C@H]3CCCC[C@H]3NC(=N)N)c2c1", "note": "(single isomer, unassigned)", "values": [{"measurement": "Ki", "setting": "[1]", "result": 4.3, "unit": "µM"}, {"measurement": "Ki", "setting": "[2]", "result": 510, "unit": "nM"}, {"measurement": "Ki", "setting": "Mu-type opioid receptor [3]", "result": 270, "unit": "nM"}, {"measurement": "Ki", "setting": "[4]", "result": 140, "unit": "nM"}]}, {"smiles": "Cc1ccc2nc(NC(=O)c3ccc(Cl)cc3)nc(NC3CCCCC3NC(=N)N)c2c1", "note": "(racemic)", "values": [{"measurement": "Ki", "setting": "[1]", "result": 4, "unit": "µM"}, {"measurement": "Ki", "setting": "[2]", "result": 1200, "unit": "nM"}, {"measurement": "Ki", "setting": "Mu-type opioid receptor [3]", "result": 310, "unit": "nM"}, {"measurement": "Ki", "setting": "[4]", "result": 2.1, "unit": "nM"}]}, {"smiles": "Cc1ccc2nc(/C=C/c3ccc(Cl)cc3)nc(N[C@H]3CCCC[C@H]3N)c2c1", "note": "(racemic)", "values": [{"measurement": "Ki", "setting": "Mu-type opioid receptor [5]", "result": 150, "unit": "nM"}, {"measurement": "Ki", "setting": "[4]", "result": 200, "unit": "nM"}, {"measurement": "Ratio Ki", "setting": "[6]", "result": 0.75}]}, {"smiles": "Cc1ccc2nc(/C=C/c3ccc(Cl)cc3)nc(NCCN)c2c1", "values": [{"measurement": "Ki", "setting": "Mu-type opioid receptor [5]", "result": 240, "unit": "nM"}, {"measurement": "Ki", "setting": "[4]", "result": 972, "unit": "nM"}, {"measurement": "Ratio Ki", "setting": "[6]", "result": 0.25}]}, {"smiles": "Cc1ccc2nc(/C=C/c3ccc(Cl)cc3)nc(NCCCCCCN)c2c1", "values": [{"measurement": "Ki", "setting": "Mu-type opioid receptor [5]", "result": 120, "unit": "nM"}, {"measurement": "Ki", "setting": "[4]", "result": 232, "unit": "nM"}, {"measurement": "Ratio Ki", "setting": "[6]", "result": 0.51}]}, {"smiles": "NCCCCCCNc1nc(/C=C/c2ccc(Cl)cc2)nc2cc3ccccc3cc12", "values": [{"measurement": "Ki", "setting": "Mu-type opioid receptor [5]", "result": 410, "unit": "nM"}, {"measurement": "Ki", "setting": "[4]", "result": 133, "unit": "nM"}, {"measurement": "Ratio Ki", "setting": "[6]", "result": 3.08}]}, {"smiles": "NCCCCCCNc1nc(/C=C/c2ccc(Cl)cc2)nc2ccc(Cl)cc12", "values": [{"measurement": "Ki", "setting": "Mu-type opioid receptor [5]", "result": 380, "unit": "nM"}, {"measurement": "Ki", "setting": "[4]", "result": 294, "unit": "nM"}, {"measurement": "Ratio Ki", "setting": "[6]", "result": 1.29}]}, {"smiles": "Cc1cccc2nc(/C=C/c3ccc(Cl)cc3)nc(NCCCCCCN)c12", "values": [{"measurement": "Ki", "setting": "Mu-type opioid receptor [5]", "result": 170, "unit": "nM"}, {"measurement": "Ki", "setting": "[4]", "result": 808, "unit": "nM"}, {"measurement": "Ratio Ki", "setting": "[6]", "result": 0.21}]}, {"smiles": "Cc1ccc2nc(/C=C/c3ccc(Cl)cc3)nc(N[C@H]3CC[C@H](N)CC3)c2c1", "values": [{"measurement": "Ki", "setting": "Mu-type opioid receptor [5]", "result": 300, "unit": "nM"}, {"measurement": "Ki", "setting": "[4]", "result": 795, "unit": "nM"}, {"measurement": "Ratio Ki", "setting": "[6]", "result": 0.37}]}, {"smiles": "Cc1ccc2nc(/C=C/c3ccc(Cl)cc3)nc(NCCCCN)c2c1", "values": [{"measurement": "Ki", "setting": "Mu-type opioid receptor [5]", "result": 250, "unit": "nM"}, {"measurement": "Ki", "setting": "[4]", "result": 194, "unit": "nM"}, {"measurement": "Ratio Ki", "setting": "[6]", "result": 1.29}]}, {"smiles": "Cc1ccc2nc(/C=C/c3ccc(Cl)cc3)nc(N[C@H]3CC[C@@H](N)CC3)c2c1", "values": [{"measurement": "Ki", "setting": "Mu-type opioid receptor [5]", "result": 410, "unit": "nM"}, {"measurement": "Ki", "setting": "[4]", "result": 162, "unit": "nM"}, {"measurement": "Ratio Ki", "setting": "[6]", "result": 2.53}]}, {"smiles": "Cc1ccc2nc(/C=C/c3ccc(Cl)cc3)nc(N[C@H]3CCCC[C@@H]3N)c2c1", "note": "(racemic)", "values": [{"measurement": "Ki", "setting": "Mu-type opioid receptor [5]", "result": 180, "unit": "nM"}, {"measurement": "Ki", "setting": "[4]", "result": 538, "unit": "nM"}, {"measurement": "Ratio Ki", "setting": "[6]", "result": 0.33}]}, {"smiles": "NCCCCCCNc1nc(/C=C/c2ccc(Cl)cc2)nc2ccccc12", "values": [{"measurement": "Ki", "setting": "Mu-type opioid receptor [5]", "result": 180, "unit": "nM"}, {"measurement": "Ki", "setting": "[4]", "result": 383, "unit": "nM"}, {"measurement": "Ratio Ki", "setting": "[6]", "result": 0.47}]}, {"smiles": "Cc1ccc2nc(/C=C/c3ccc(Cl)cc3)nc(NCCCCNC(=N)N)c2c1", "values": [{"measurement": "Ki", "setting": "Mu-type opioid receptor [5]", "result": 2300, "unit": "nM"}, {"measurement": "Ki", "setting": "[4]", "result": 160, "unit": "nM"}, {"measurement": "Ratio Ki", "setting": "[6]", "result": 14.4}]}, {"smiles": "Cc1ccc2nc(/C=C/c3ccc(Cl)cc3)nc(N[C@H]3CCCC[C@H]3NC(=N)N)c2c1", "note": "(racemic)", "values": [{"measurement": "Ki", "setting": "Mu-type opioid receptor [5]", "result": 220, "unit": "nM"}, {"measurement": "Ki", "setting": "[4]", "result": 43, "unit": "nM"}, {"measurement": "Ratio Ki", "setting": "[6]", "result": 5.11}]}, {"smiles": "Cc1cccc2c(NCCCCCCN)nc(/C=C/c3ccc(Cl)cc3)nc12", "values": [{"measurement": "Ki", "setting": "Mu-type opioid receptor [5]", "result": 930, "unit": "nM"}, {"measurement": "Ki", "setting": "[4]", "result": 653, "unit": "nM"}, {"measurement": "Ratio Ki", "setting": "[6]", "result": 1.42}]}, {"smiles": "Cc1ccc2nc(/C=C/c3ccc(Cl)cc3)nc(N[C@H]3CC[C@@H](NC(=N)N)CC3)c2c1", "values": [{"measurement": "Ki", "setting": "Mu-type opioid receptor [5]", "result": 60, "unit": "nM"}, {"measurement": "Ki", "setting": "[4]", "result": 152, "unit": "nM"}, {"measurement": "Ratio Ki", "setting": "[6]", "result": 0.39}]}, {"smiles": "Cc1ccc2nc(NC(=O)c3ccc(Cl)cc3)nc(N[C@@H]3CCCC[C@@H]3NC(=N)N)c2c1", "note": "(single isomer, unassigned)", "values": [{"measurement": "Ki", "setting": "[1]", "result": 3.6, "unit": "µM"}, {"measurement": "Ki", "setting": "[2]", "result": 2400, "unit": "nM"}, {"measurement": "Ki", "setting": "Mu-type opioid receptor [3]", "result": 330, "unit": "nM"}, {"measurement": "Ki", "setting": "[4]", "result": 1.4, "unit": "nM"}, {"measurement": "Activity", "setting": "CHO-K1", "result": "inactive"}, {"measurement": "IC50", "setting": "[7]", "result": 17, "unit": "nM"}]}, {"smiles": "Cc1ccc2nc(/C=C/c3ccc(Cl)cc3)nc(NCCCCCCNC(=N)N)c2c1", "values": [{"measurement": "Ki", "setting": "Mu-type opioid receptor [5]", "result": 300, "unit": "nM"}, {"measurement": "Ki", "setting": "[4]", "result": 89, "unit": "nM"}, {"measurement": "Ratio Ki", "setting": "[6]", "result": 3.37}]}, {"smiles": "Cc1ccc2c(NCCCCCCN)nc(/C=C/c3ccc(Cl)cc3)nc2c1", "values": [{"measurement": "Ki", "setting": "Mu-type opioid receptor [5]", "result": 200, "unit": "nM"}, {"measurement": "Ki", "setting": "[4]", "result": 420, "unit": "nM"}, {"measurement": "Ratio Ki", "setting": "[6]", "result": 0.48}]}, {"smiles": "CC(C)(C)c1ccc2nc(/C=C/c3ccc(Cl)cc3)nc(NCCCCCCN)c2c1", "values": [{"measurement": "Ki", "setting": "Mu-type opioid receptor [5]", "result": 380, "unit": "nM"}, {"measurement": "Ki", "setting": "[4]", "result": 292, "unit": "nM"}, {"measurement": "Ratio Ki", "setting": "[6]", "result": 1.3}]}]}
